The array DNA melting data of Ke et al. (doi:10.1101/2024.01.08.574731)

Columns and labels:
[1] = melting temperature; fluorescence melt of hairpins on a sequencing array, two-state fit, raised by 9.35 °C to match UV melts; conditions: sodium 0.088 M
Procedure, shortened: (§1)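 Cy3 signals were normalised both to pre-quench Cy3 and to control constructs. They came from library hairpins carrying annealed Cy3 and quencher oligos on a sequenced MiSeq flow cell, imaged in 50 mM Na-HEPES pH 8.0, 25 mM NaCl, in 2.5 °C steps up to 60 °C. Bootstrapped two-state fits gave melting temperature and folding enthalpy, and four replicates were combined by inverse variance. Fitted temperatures were then raised by 9.35 °C to match UV melts.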

[2] = folding enthalpy; higher = less favourable; fluorescence melt of hairpins on a sequencing array, two-state fit; conditions: sodium 0.088 M
Procedure, shortened: as §1

| Sequence | Tm [1] | folding enthalpy [2] |
| --- | --- | --- |
| GGGCGGGGAAACCCACCC (((.(((....))).))) | 54.6 °C | -40.7 kcal/mol |
| GGGCGGGGAAACTCGCCC (((((.(....).))))) | 67.4 °C | -41.3 kcal/mol |
| GGGCGTGCGAAAGCACCC (((..(((....)))))) | 54.4 °C | -13 kcal/mol |
| GGGCGTGGAAACACGTCC ((.((((....)))).)) | 62.1 °C | -36.1 kcal/mol |
| GGGCGTGGAAACGCGCCC (((((.(....).))))) | 68.3 °C | -22.5 kcal/mol |
| GGGCTAGGAAACTAGTCC ((.((((....)))).)) | 52.4 °C | -37.6 kcal/mol |
| GGGCTAGGAAACTGGCCC ((((.((....)).)))) | 58.2 °C | -41.4 kcal/mol |
| GGGCTCGAAAGAGAACCC ((((((....)))..))) | 45.2 °C | -19.5 kcal/mol |
| GGGCTCGAAAGAGACCC ((((((....))).))) | 66.8 °C | -20.9 kcal/mol |
| GGGCTCGAAAGAGCACCC ((((((....)))..))) | 58.1 °C | -12.2 kcal/mol |
| GGGCTCGGAAACGGGTCC ((.(.((....)).).)) | 48.6 °C | -34.5 kcal/mol |
| GGGCTGGGAAACCGGCCC ((((.((....)).)))) | 67.2 °C | -29.2 kcal/mol |
| GGGCTGGGAAACCGGCTC (.((.((....)).)).) | 49.1 °C | -19.7 kcal/mol |
| GGGCTTCCGAAAGGACCC (((..(((....)))))) | 39.9 °C | -23.4 kcal/mol |
| GGGCTTCGAAAGAATCCC (((.(((....))).))) | 46.4 °C | -33 kcal/mol |
| GGGCTTGCGAAAGCACCC (((..(((....)))))) | 45.6 °C | -15.8 kcal/mol |
| GGGCTTGGAAACAAGTCC ((.((((....)))).)) | 54.6 °C | -50.9 kcal/mol |
| GGGCTTGGAAACGAGTCC ((.((.(....).)).)) | 43.9 °C | -32.8 kcal/mol |
| GGGGAAGGAAACTCCCCC ((((.((....)).)))) | 46.9 °C | -24.8 kcal/mol |
| GGGGACCGAAAGGTTCCC (((.(((....))).))) | 66.3 °C | -43.5 kcal/mol |
| GGGGACGAAAGTCAGCCC ((((((....)))..))) | 49.5 °C | -15.4 kcal/mol |
| GGGGACGAAAGTCGTCCC ((((((....)))..))) | 61.3 °C | -20.8 kcal/mol |
| GGGGACGAAAGTCTCCC ((((((....))).))) | 60 °C | -23.9 kcal/mol |

| Sequence | Tm [1] | folding enthalpy [2] |
| --- | --- | --- |
| GGGGACGAAAGTCTCCCC ((((((....)))..))) | 58.2 °C | -14.3 kcal/mol |
| GGGGACGGAAACATCCCC (((((.(....).))))) | 47 °C | -32.8 kcal/mol |
| GGGGACGGAAACGCCCCC ((((.((....)).)))) | 57.9 °C | -26.1 kcal/mol |
| GGGGAGGCGAAAGCCCCC (((..(((....)))))) | 64.5 °C | -14.2 kcal/mol |
| GGGGAGGGAAACCTCCTC (.(((((....))))).) | 53.4 °C | -15.6 kcal/mol |
| GGGGATCGAAAGATACCC (((.(((....))).))) | 62.3 °C | -43.2 kcal/mol |
| GGGGATGGAAACGTTCCC (((.(.(....).).))) | 39 °C | -30 kcal/mol |
| GGGGCAGGAAACCACCCC ((((..(....)..)))) | 36.6 °C | -28.6 kcal/mol |
| GGGGCAGGAAACTACCCC ((((.((....)).)))) | 49 °C | -29.4 kcal/mol |
| GGGGCAGGAAACTGCCTC (.(((((....))))).) | 59.6 °C | -13.1 kcal/mol |
| GGGGCAGGAAACTGCTCC ((.((((....)))).)) | 60.2 °C | -36.6 kcal/mol |
| GGGGCCACGAAAGTGCCC (((..(((....)))))) | 60 °C | -26.2 kcal/mol |
| GGGGCCGAAAGGCATCCC ((((((....)))..))) | 54.9 °C | -13.9 kcal/mol |
| GGGGCCGAAAGGCTGCCC ((((((....)))..))) | 46.4 °C | -14.2 kcal/mol |
| GGGGCTGGAAACGGTCCC (((.(.(....).).))) | 49.6 °C | -33 kcal/mol |
| GGGGGAGGAAACCCCCCC (((((.(....).))))) | 55.1 °C | -20.1 kcal/mol |
| GGGGGCGAAAGCCAGCCC ((((((....)))..))) | 51.8 °C | -14.1 kcal/mol |
| GGGGGCGAAAGCCATCCC ((((((....)))..))) | 51.5 °C | -13.5 kcal/mol |
| GGGGGCGGAAACGTCCCC ((((.((....)).)))) | 67.4 °C | -22.5 kcal/mol |
| GGGGGTGGAAACACCTCC ((.((((....)))).)) | 54.9 °C | -29.1 kcal/mol |
| GGGGTACGAAAGTATCCC (((.(((....))).))) | 58 °C | -33.5 kcal/mol |
| GGGGTAGGAAACTGCTCC ((.(.((....)).).)) | 35.9 °C | -29.9 kcal/mol |
| GGGGTCGAAAGACACCC ((((((....))).))) | 63.1 °C | -18.2 kcal/mol |

| Sequence | Tm [1] | folding enthalpy [2] |
| --- | --- | --- |
| GGGGTCGAAAGACTCCC ((((((....))).))) | 57 °C | -30.9 kcal/mol |
| GGGGTCGGAAACGACCTC (.(((((....))))).) | 61.4 °C | -14.1 kcal/mol |
| GGGGTGACGAAAGTCCCC (((..(((....)))))) | 56 °C | -31.8 kcal/mol |
| GGGGTGGGAAACCGCCCC ((((.((....)).)))) | 65.9 °C | -38.1 kcal/mol |
| GGGGTTACGAAAGTACCC (((..(((....)))))) | 51.4 °C | -22.8 kcal/mol |
| GGGTAAGGAAACCTACCC (((((.(....).))))) | 42.9 °C | -30.6 kcal/mol |
| GGGTACACGAAAGTGCCC (((..(((....)))))) | 48 °C | -21.2 kcal/mol |
| GGGTACGAAAGTAAACCC ((((((....)))..))) | 47.3 °C | -28.4 kcal/mol |
| GGGTACGAAAGTACGCCC ((((((....)))..))) | 46.1 °C | -13.3 kcal/mol |
| GGGTACGAAAGTAGCCC ((((((....))).))) | 56.2 °C | -26.3 kcal/mol |
| GGGTACGAAAGTAGGCCC ((((((....)))..))) | 38.6 °C | -20.1 kcal/mol |
| GGGTACGAAAGTATCCC ((((((....))).))) | 51.8 °C | -37.3 kcal/mol |
| GGGTACGCGAAAGCGCCC (((..(((....)))))) | 47.2 °C | -16.3 kcal/mol |
| GGGTACGGAAACGTGCCC (((.(((....))).))) | 60.1 °C | -53.5 kcal/mol |
| GGGTACGGAAACGTGTCC ((..(((....)))..)) | 40.6 °C | -24.8 kcal/mol |
| GGGTAGCGAAAGCTCCCC (((.(((....))).))) | 55.1 °C | -28 kcal/mol |
| GGGTAGGAAACTACCC ((((((....)))))) | 58.8 °C | -29.6 kcal/mol |
| GGGTATACGAAAGTACCC (((..(((....)))))) | 45.6 °C | -24.4 kcal/mol |
| GGGTATCGAAAGATTCCC (((.(((....))).))) | 48.8 °C | -30.6 kcal/mol |
| GGGTATTCGAAAGAACCC (((..(((....)))))) | 34.5 °C | -22 kcal/mol |
| GGGTCAGGAAACTGATCC ((.((((....)))).)) | 51.9 °C | -38.9 kcal/mol |
| GGGTCAGGAAACTGGCCC (((.(((....))).))) | 60.4 °C | -41.8 kcal/mol |
